What was measured:
[1] = Plasma pharmacokinetics of AG014447; type: in vivo, human; settings: for effect of TMZ on pharmacokinetics (interaction): after a single dose or multiple doses
[2] = AG014447 concentration in tumour biopsy homogenates; type: in vivo, human; settings: samples taken 5 hours (24 hr in 3 patients) after administration
PARP [3] = target: T1, PARP (Homo sapiens, UniProt P09874); experiment: PARP activity immunoassay ex vivo in peripheral blood lymphocytes
How it was run: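 Patients with solid tumours (part 1) got one IV dose of PARP inhibitor on day -7, then temozolomide 100 mg/m2/day x5 q28 days with the inhibitor, over 5 escalating dose levels. PBLs were sampled at baseline, end of infusion, 4-6 h and 24 h on days -7, 1 and 4 of cycle 1, plus day 8 at PID. PAR formation was quantified immunologically ex vivo. PID: maximal (≥50%) activity reduction at 24 h, with no gain over the preceding dose.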

PARP [4] = target: T1, PARP; experiment: PARP activity immunoassay in paired tumour biopsies of melanoma patients; type: in vivo
How it was run: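 Chemonaive melanoma patients (part 2) received PARP inhibitor at PID with temozolomide escalated to at most 200 mg/m2; one extra level used 18 mg/m2 inhibitor plus 200 mg/m2 temozolomide. Paired biopsies were taken at baseline and after the first inhibitor dose (4, 5 or 24 h stated). PAR formation was quantified immunologically ex vivo. Activity was expressed as percentage of the same patient's pre-treatment biopsy.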

[5] = Toxicity / dose limiting toxicity in phase I trial; type: in vivo, human; settings: for dose recommended for future studies: combination, x5 every 28 days
[6] = system: DNA strand breaks in PBLs; experiment: Alkaline Comet assay for DNA strand breaks in PBLs of patients; type: in vivo, human
How it was run: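 Alkaline Comet assay (modified Olive method) on peripheral blood mononuclear cells, with slides stained with SYBR gold. Blood was sampled in cycle 1 before, 4 h and 24 h after temozolomide, following a daily 30 min IV infusion of test compound. For each sample, 50 cells from two slides were scored for % tail DNA and Olive tail moment, and means were taken. Readings were averaged by dose cohort (up to 6 patients).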

advanced solid tumors = experiment: Tumour response by RECIST in phase I patients; type: in vivo, human; settings: AG014699 + TMZ
How it was run: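 Patients with advanced solid tumours received a daily 30 min IV infusion of test compound followed by oral temozolomide for 5 consecutive days, repeated every 28 days. Response was assessed by RECIST every 2 cycles, and patients completing 2 cycles were evaluable.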

PARP [7] = settings: most efficacious dose of AG014699 combined with TMZ; cited from earlier work
SW620 tumours = settings: most efficacious dose of AG014699 combined with TMZ; animals bearing SW620 tumours; cited from earlier work
metastatic melanoma = settings: phase II, AG014699 with TMZ, preliminary results; cited from earlier work
[8] = cited from earlier work

T1 sequence (P09874 whole entry, the tested form may be a part): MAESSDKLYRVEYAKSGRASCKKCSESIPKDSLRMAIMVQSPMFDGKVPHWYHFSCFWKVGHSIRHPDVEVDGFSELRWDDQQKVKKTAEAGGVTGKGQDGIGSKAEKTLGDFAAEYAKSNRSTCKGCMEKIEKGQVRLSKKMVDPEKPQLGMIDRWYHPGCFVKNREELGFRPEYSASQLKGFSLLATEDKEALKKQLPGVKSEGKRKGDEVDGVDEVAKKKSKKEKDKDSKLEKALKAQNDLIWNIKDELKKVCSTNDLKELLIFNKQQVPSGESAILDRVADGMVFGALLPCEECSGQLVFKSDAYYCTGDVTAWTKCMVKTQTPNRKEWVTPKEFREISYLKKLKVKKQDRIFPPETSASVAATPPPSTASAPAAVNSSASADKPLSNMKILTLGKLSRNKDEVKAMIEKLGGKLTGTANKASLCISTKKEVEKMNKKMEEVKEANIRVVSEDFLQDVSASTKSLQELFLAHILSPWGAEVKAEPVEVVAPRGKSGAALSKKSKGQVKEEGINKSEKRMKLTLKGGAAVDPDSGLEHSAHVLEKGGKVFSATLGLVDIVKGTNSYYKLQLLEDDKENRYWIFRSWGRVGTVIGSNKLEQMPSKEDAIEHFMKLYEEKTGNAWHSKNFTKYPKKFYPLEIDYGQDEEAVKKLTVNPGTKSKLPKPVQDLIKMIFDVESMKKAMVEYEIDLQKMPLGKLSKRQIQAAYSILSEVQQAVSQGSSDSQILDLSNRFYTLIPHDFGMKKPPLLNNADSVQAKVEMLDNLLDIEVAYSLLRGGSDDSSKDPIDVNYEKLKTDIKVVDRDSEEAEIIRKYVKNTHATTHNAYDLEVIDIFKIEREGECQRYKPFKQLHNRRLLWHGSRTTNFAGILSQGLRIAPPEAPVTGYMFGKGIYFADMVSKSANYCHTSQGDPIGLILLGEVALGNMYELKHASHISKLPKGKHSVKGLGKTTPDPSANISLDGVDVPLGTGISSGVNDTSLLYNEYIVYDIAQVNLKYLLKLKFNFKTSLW

CNCc1ccc(-c2[nH]c3cc(F)cc4c3c2CCNC4=O)cc1 [AG014447]
effect of TMZ on pharmacokinetics (interaction) ([1]; listed as AG-014447): no evidence that TMZ has an effect | mean terminal half-life (CV%) ([1]; mean for the treated population): 9.5 (50.4) hours | concentration in tumour biopsy homogenates, range [2]: 5-110 ng/g tumour protein

CNCc1ccc(-c2[nH]c3cc(F)cc4c3c2CCNC4=O)cc1 [AG014699]
PBL PARP enzyme activity recovered, of baseline (PARP [3]; 12 mg/m^2/day, cycle 1 day 8, 72 hours after the last dose): ~50% | PARP inhibition in PBLs (PARP [3]; all AG014699 dose levels, at the end of infusion): > 90% | inhibition of PBL PARP activity (PARP [3]; at PID 12 mg/m^2): 74 -97% | PARP-inhibitory dose (PID) (PARP [3]; based on PBL (surrogate tissue) PARP inhibition, with TMZ 100 mg/m^2 daily x 5): 12 mg/m^2 | recovery of PBL PARP activity over 24 hours (PARP [3]; doses above 8 mg/m^2): no recovery was observed | recovery of PBL PARP activity over 24 hours (PARP [3]; lower dose levels): recovery of enzyme activity over 24 hours | PARP-inhibitory dose (PID) (PARP [3]; part 1, 5 dose levels, TMZ 100 mg/m^2/day): 12 mg/m^2/day | Mean tumor PARP inhibition (PARP [4]; at 5 hours): 92% | tumor PARP inhibition, range (PARP [4]; at 5 hours): 46 - 97% | PARP inhibition in paired tumour biopsies (PARP [4]; part 2, all biopsies, 12 and 18 mg/m^2): > 50% | pharmacokinetic linearity ([1]; 1-18 mg/m^2, 30 minute IV infusion): linear | exposure (AUC0-24hr) in predicted extensive vs poor CYP2D6 metabolism ([1]; CYP2D6 genotype *4,*4 vs wild type/heterozygous): similar | effect of TMZ on pharmacokinetics (interaction) [1]: no interaction | t^1/2 mean ([1]; cohort 2, 699 dose 2 mg/m^2 (n=3), TMZ dose 100, day 1): 3.8 h | t^1/2 mean ([1]; cohort 2, 699 dose 2 mg/m^2 (n=3), TMZ dose 100, day 4): 8.0 h | t^1/2 mean ([1]; cohort 2, 699 dose 2 mg/m^2 (n=3), TMZ dose 100, day -7): 6.9 h | t^1/2 mean ([1]; cohort 3, 699 dose 4 mg/m^2 (n=3), TMZ dose 100, day 1): 10.6 h | t^1/2 mean ([1]; cohort 3, 699 dose 4 mg/m^2 (n=3), TMZ dose 100, day 4): 10.9 h | t^1/2 mean ([1]; cohort 3, 699 dose 4 mg/m^2 (n=3), TMZ dose 100, day -7): 23.2 h | t^1/2 mean ([1]; cohort 4, 699 dose 8 mg/m^2 (n=4), TMZ dose 100, day 1): 13.9 h | t^1/2 mean ([1]; cohort 4, 699 dose 8 mg/m^2 (n=4), TMZ dose 100, day 4): 18.3 h | t^1/2 mean ([1]; cohort 4, 699 dose 8 mg/m^2 (n=4), TMZ dose 100, day -7): 19.9 h | t^1/2 mean ([1]; cohort 5-8, 699 dose 12 mg/m^2 (n=12), TMZ dose 100-200, day 1): 15.0 h | t^1/2 mean ([1]; cohort 5-8, 699 dose 12 mg/m^2 (n=12), TMZ dose 100-200, day 4): 16.8 h | t^1/2 mean ([1]; cohort 5-8, 699 dose 12 mg/m^2 (n=12), TMZ dose 100-200, day -7): 11.5 h | t^1/2 mean ([1]; cohort 9, 699 dose 18 mg/m^2 (n=6), TMZ dose 200, day 1): 16.0 h | t^1/2 mean ([1]; cohort 9, 699 dose 18 mg/m^2 (n=6), TMZ dose 200, day 4): 15.2 h | t^1/2 mean ([1]; cohort 9, 699 dose 18 mg/m^2 (n=6), TMZ dose 200, day -7): 13.1 h | inter-subject variability of normalized AUC0-24h ([1]; normalized for actual dose and for mg/m^2 dose (both cases)): 54% | dose limiting toxicity observed ([5]; AG014699 18 mg/m^2/day given with TMZ 200 mg/m^2/day): Myelosuppression | DLTs and other grade 3/4 toxicity ([5]; Part 1 cohort 1, AG014699 1 mg/m^2 + TMZ 100 mg/m^2, 3 patients, 30 cycles): None | DLTs and other grade 3/4 toxicity ([5]; Part 1 cohort 2, AG014699 2 mg/m^2 + TMZ 100 mg/m^2, 4 patients, 11 cycles): None | DLTs and other grade 3/4 toxicity ([5]; Part 1 cohort 3, AG014699 4 mg/m^2 + TMZ 100 mg/m^2, 4 patients, 20 cycles): None | DLTs and other grade 3/4 toxicity ([5]; Part 1 cohort 4, AG014699 8 mg/m^2 + TMZ 100 mg/m^2, 4 patients, 5 cycles): None | DLTs and other grade 3/4 toxicity ([5]; Part 1 cohort 5, AG014699 12 mg/m^2 + TMZ 100 mg/m^2, 3 patients, 11 cycles): None | DLTs and other grade 3/4 toxicity ([5]; Part 2 cohort 6, AG014699 12 mg/m^2 + TMZ 135 mg/m^2, 3 patients, 6 cycles): None | DLTs and other grade 3/4 toxicity ([5]; Part 2 cohort 7, AG014699 12 mg/m^2 + TMZ 170 mg/m^2, 3 patients, 10 cycles): None | DLTs and other grade 3/4 toxicity ([5]; Part 2 cohort 8, AG014699 12 mg/m^2 + TMZ 200 mg/m^2, 3 patients, 16 cycles): None | Recommended dose ([5]; combination with temozolomide): 12 mg/m^2 | dose recommended for future studies [5]: 12 mg/m^2/day | DLT ([5]; part 2, PARP inhibitory dose of AG014699 with 200 mg/m^2 temozolomide): without DLT | tolerability of the combination with temozolomide ([5]; patients, no toxic deaths): well tolerated | toxicity attributable to AG014699 alone ([5]; patients, single agent): No toxicity of any kind | mean increase in Comet tail size at 24 h vs 4 h ([6]; Day 1, PARP inhibitory doses (12-18 mg/m^2) with TMZ, p=0.03): 3% | mean decrease in Comet tail size at 24 h vs 4 h ([6]; Day 1, lower doses (1-8 mg/m^2) with TMZ): 8% | DNA single strand breaks (SSB) ([6]; all patients treated at PID): increases in DNA SSB | DNA damage in PBLs (Comet analysis) ([6]; patients treated with AG014699 and TMZ): evidence of DNA damage in all patients | tumour response in patients with metastatic melanoma (advanced solid tumors; no prior chemotherapy for melanoma): one documented complete and one partial response | tumour response in a patient with a desmoid tumour (advanced solid tumors; previously treated with surgery and imatinib): a further partial response | xenograft PARP inhibition (PARP [7]): 50% | antitumour efficacy (SW620 tumours): cures were seen | partial response rate (metastatic melanoma): 17% | patients having stable disease for 6 months or more (metastatic melanoma): 17%

Cn1nnc2c(C(N)=O)ncn2c1=O [Temozolomide, reference compound]
Recommended dose ([5]; combination with AG014699): 200 mg/m2 | dose recommended for future studies [5]: 200 mg/m^2/day | tolerability ([8]; TMZ 200 mg/m^2/day): well tolerated | toxicity ([8]; TMZ 225 mg/m^2/day): significant myelosuppression

From article PMC2652879 (Clinical cancer research : an official journal of the …, 2008)
